{"data": "Experimental data from different studies", "target": "Dual specificity protein kinase CLK2 (CLK2, Homo sapiens, UniProt P49760)", "method": "competition with immobilised ligand"}
{"SMILES": "O=C(NCC1CCOCC1)c1n[nH]cc1NC(=O)c1c(F)cccc1F", "read-out": "binding", "tested at": "1 µM", "remaining binding [%]": 34}
{"SMILES": "O=C(NCCCN1CCOCC1)c1ccc(Nc2nccc(-c3cc4ccccc4s3)n2)cc1", "read-out": "binding", "tested at": "1 µM", "remaining binding [%]": 28}
{"SMILES": "Nc1ncc2c(n1)-c1c([nH]c3ccc(C#CC4CC4)cc13)CCCC2", "read-out": "binding", "tested at": "1 µM", "remaining binding [%]": 96}
{"SMILES": "O=C(c1ccc(Nc2ncc(Cl)c(-c3ccc(Cl)s3)n2)cc1)N1CCC(N2CCCC2)CC1", "read-out": "binding", "tested at": "1 µM", "remaining binding [%]": 5.2}
{"SMILES": "C[C@H](NC(=O)c1cnc2n1[C@](C)(Cc1ccc(C#N)cc1)C(=O)N2c1cc(Cl)c(F)c(Cl)c1)C(=O)NC1(c2ccccn2)CC1", "read-out": "cell-free assay", "tested at": "1 µM", "remaining binding [%]": 97}
{"SMILES": "CNC(=O)[C@@H]1CC[C@@H](n2c(-c3ccc4cnccc4c3)nc3ccc(C(=O)NCc4cccc(C(N)=O)c4)cc32)C1", "read-out": "binding", "tested at": "1 µM", "remaining binding [%]": 100}
{"SMILES": "CCOC(=O)c1cc2cc(-c3cc(C(=O)NCc4ccc(C(=O)O)cc4)nn3C)ccc2[nH]1", "read-out": "cell-free assay", "tested at": "0.1 µM", "remaining binding [%]": 96}
{"SMILES": "C[C@@H](c1ccc(-n2cnc3c(N)ncnc32)cc1)N1CCc2nn(C)c(Cc3ccccc3)c2C1=O", "read-out": "binding", "tested at": "0.1 µM", "remaining binding [%]": 79}
{"SMILES": "Nc1c(C(=O)NCc2ccc(C(=O)NCCCC3CCCCC3)cc2)cnn1-c1ccccc1", "read-out": "cell-free assay", "tested at": "0.1 µM", "remaining binding [%]": 100}
{"SMILES": "CCN1CCN(Cc2ccc(C(=O)Nc3ccc(C)c(Oc4ccc5c(c4)CC(=O)N5)c3)cc2C(F)(F)F)CC1", "read-out": "binding", "tested at": "1 µM", "remaining binding [%]": 100}
{"SMILES": "Cc1cnc(Nc2ccc(C(=O)N3CCC(N4CCCC4)CC3)cc2)nc1-c1cc2ccccc2s1", "read-out": "binding", "tested at": "1 µM", "remaining binding [%]": 8.8}
{"SMILES": "Cc1nc(Cc2cccc(C(F)(F)F)c2)sc1-c1ccc(C(N)=O)nc1", "read-out": "cell-free assay", "tested at": "1 µM", "remaining binding [%]": 100}
{"SMILES": "FC(F)(F)Oc1cccc(-c2cnc3ccc(-c4ccncc4)nn23)c1", "read-out": "cell-free assay", "tested at": "5 µM", "remaining binding [%]": 6.2}
